Published values gathered from unrelated publications.
Lines come from different studies, so protocols differ.
Target: Receptor-interacting serine/threonine-protein kinase 4 (RIPK4, Homo sapiens, UniProt P57078)
Residues used in one study (P57078 1-832): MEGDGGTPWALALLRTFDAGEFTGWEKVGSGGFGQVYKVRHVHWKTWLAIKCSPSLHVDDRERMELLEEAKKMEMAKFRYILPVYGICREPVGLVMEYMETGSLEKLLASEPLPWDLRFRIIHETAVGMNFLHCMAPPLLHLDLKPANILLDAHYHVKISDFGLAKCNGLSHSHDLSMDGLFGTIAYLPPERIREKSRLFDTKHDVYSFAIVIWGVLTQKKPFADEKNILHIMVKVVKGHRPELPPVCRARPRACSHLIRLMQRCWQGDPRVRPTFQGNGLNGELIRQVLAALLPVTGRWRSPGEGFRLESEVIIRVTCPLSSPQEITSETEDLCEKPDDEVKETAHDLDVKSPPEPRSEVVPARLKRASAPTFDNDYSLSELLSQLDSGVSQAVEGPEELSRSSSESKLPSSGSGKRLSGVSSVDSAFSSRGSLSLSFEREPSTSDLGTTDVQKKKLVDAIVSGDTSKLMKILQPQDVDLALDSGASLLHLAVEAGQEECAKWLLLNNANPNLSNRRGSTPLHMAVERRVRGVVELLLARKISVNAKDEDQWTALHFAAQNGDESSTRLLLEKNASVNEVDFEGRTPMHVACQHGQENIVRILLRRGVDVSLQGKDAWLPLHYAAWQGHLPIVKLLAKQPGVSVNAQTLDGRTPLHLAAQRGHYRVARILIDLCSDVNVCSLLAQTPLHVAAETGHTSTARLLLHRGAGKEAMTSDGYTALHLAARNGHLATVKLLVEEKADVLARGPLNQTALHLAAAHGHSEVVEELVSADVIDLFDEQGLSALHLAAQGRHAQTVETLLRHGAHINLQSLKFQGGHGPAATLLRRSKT

SMILES	observed	method	tested at	remaining binding [%]
c1cnn2ncc(-c3ccnc(N4CCC45COC5)n3)c2c1	binding	–	1 µM	52
O=C(c1ccc(Nc2ncc(Cl)c(-c3cc4ccccc4s3)n2)cc1)N1CCC(N2CCCC2)CC1	binding	competition with immobilised ligand	1 µM	41
CN(CCCC(F)(F)F)c1nccc(-c2cnn3ncccc23)n1	binding	–	1 µM	100
Cc1cnc(Nc2ccc(C(=O)N3CCC(N4CCCC4)CC3)cc2)nc1-c1cc2ccccc2s1	binding	competition with immobilised ligand	1 µM	28
O=C(Nc1c[nH]nc1C(=O)NC1CCNCC1)c1cc(F)cc(F)c1	binding	competition with immobilised ligand	1 µM	100
CN(C)c1nccc(-c2cnc3ncccn23)n1	binding	–	1 µM	71
CS(=O)(=O)N1CCCC(NC(=O)[C@H](CCC2CCCCC2)NC(=O)c2ccc(CNc3ncnc4c3nnn4-c3ccccc3)cc2)C1 (stereo partly drawn)	cell-free assay	competition with immobilised ligand	0.1 µM	100
C[C@@H]1CCN(c2nccc(-c3cnn4ncccc34)n2)C1	binding	–	1 µM	18
O=C(NCCCN1CCOCC1)c1ccc(Nc2ncc(Cl)c(-c3ccc(Cl)s3)n2)cc1	binding	competition with immobilised ligand	1 µM	46
N[C@H]1CCN(c2nccc(-c3cnn4ncccc34)n2)C1	binding	–	1 µM	100
COc1ccc2c(c1)O[C@H](c1ccc(OC)c(OC)c1)C[C@@H]2NC(=O)C1(c2ccc3c(c2)OC(F)(F)O3)CC1	cell-free assay	competition with immobilised ligand	1 µM	75
FC(F)(F)Oc1cccc(-c2cnc3ccc(-c4ccncc4)nn23)c1	binding	competition with immobilised ligand	5 µM	69
CN1CCN(c2cnc3c(C4CCN(C(=O)c5ccc(OC(F)(F)F)cc5N)CC4)ncnc3c2)CC1	cell-free assay	competition with immobilised ligand	1 µM	100
C=CC(=O)N1CCC(C(=O)NCC(=O)N2CCN(c3nc(-c4cnc(N)nc4C(F)F)nc(N4CCOCC4)n3)CC2)CC1	binding	competition with immobilised ligand	1 µM	76
COc1cnc(Nc2cccc(S(N)(=O)=O)c2)nc1N1CCN(c2ccccc2)CC1	binding	competition with immobilised ligand	1 µM	86
Cc1c(NC(=O)c2cc(C(N)=O)nc3cc(F)ccc23)c(C(F)(F)F)nn1Cc1ccc(C#N)cc1	cell-free assay	competition with immobilised ligand	1 µM	92
CNC(=O)[C@@H]1CC[C@@H](n2c(-c3ccc4cnccc4c3)nc3ccc(C(=O)NCc4cccc(C(N)=O)c4)cc32)C1	binding	competition with immobilised ligand	1 µM	65
CC1=C(C#N)[C@@H](c2ccc3[nH]nc(C)c3c2)C(C#N)=C(c2ccc(Cl)cc2)N1	cell-free assay	competition with immobilised ligand	1 µM	71.8
Nc1ncc2c(n1)-c1c([nH]c3ccc(C#CC4CC4)cc13)CCCC2	binding	competition with immobilised ligand	1 µM	100
CC1CCCN1c1nccc(-c2cnn3ncccc23)n1 (stereo not drawn)	binding	–	1 µM	98
N#CC1(c2ccccn2)CCN(Cc2cc(C(=O)N3CCCC3)c(=O)n3ccccc23)CC1	cell-free assay	competition with immobilised ligand	1 µM	100
